Hits are enriched below; roughly 4.7% of the tested compounds scored in any of these assays.
AHR act: AHR activators, primary screen, cell-based, luminescence, luciferase reporter, human; 2.5% of 320,000 active; AHR-responsive luciferase reporter cells; AID 2796, 2010; activation, % at 5 µM; Aryl hydrocarbon receptor (Homo sapiens), P35869; in the data active = activation above about 47%;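 note: 0% = vehicle wells and 100% = reference agonist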
MC4R antag cAMP: MC4R antagonists of cAMP signaling, primary screen, cell-based, TR-FRET, antagonist arm of biased-ligand search. MC4R-expressing cells, MTII-stimulated cAMP, LANCE TR-FRET. 0.48% of 360,000 active. AID 540295, 2011. inhibition, % at 6.5 µM. Melanocortin receptor 4 (Homo sapiens), P32245;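 active = inhibition above its plate's cutoff, the mean of tested wells on that plate plus 3 SD, cut at about 29% in these data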;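 note: 0% = Melanotan II alone and 100% = Melanotan II plus saturating MCL0020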
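System: U2OS cells stably expressing human melanocortin 4 receptor (MC4R). Reagent: Melanotan II challenge after compound preincubation. Doses: 6.5 µM. Times: 30-min compound, 1-h challenge, 1-h detection, room temperature. Measured by: TR-FRET with Eu-cAMP and labeled anti-cAMP, 671 nm. Replicates: singlicate.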
GAA850 FXN act: FXN promoter activators, primary screen, cell-based, luciferase luminescence, HEK293 lucGAA850 | HEK293 lucGAA850 FXN promoter luciferase reporter, 24 h; percent of 10 µM SAHA response | activation, % at 6 µM | 0.56% of 360,000 active;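 active = activation above the average of all compounds screened plus 3 SD, cutoff fixed separately per campaign, cut at about 7.5% in these data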;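 note: 0% = DMSO wells and 100% = 10 µM SAHA wells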
HTR2A ag: mouse Htr2a agonists via beta-arrestin recruitment, primary screen, cell-based, luminescence | 5-hydroxytryptamine receptor 2A (Mus musculus), P35363 | CHO-K1 mHTR2A beta-arrestin complementation; percent of 30 µM serotonin response | activation, % at 7.6 µM | 0.66% of 360,000 active | AID 624169, 2012;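 active = activation above a run cutoff, the mean activation of all tested compounds plus 3 SD, cut at about 14% in these data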;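 note: 0% = plate median of compound wells and 100% = 30 µM serotonin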
Target sequence (P35363 whole entry, looked up): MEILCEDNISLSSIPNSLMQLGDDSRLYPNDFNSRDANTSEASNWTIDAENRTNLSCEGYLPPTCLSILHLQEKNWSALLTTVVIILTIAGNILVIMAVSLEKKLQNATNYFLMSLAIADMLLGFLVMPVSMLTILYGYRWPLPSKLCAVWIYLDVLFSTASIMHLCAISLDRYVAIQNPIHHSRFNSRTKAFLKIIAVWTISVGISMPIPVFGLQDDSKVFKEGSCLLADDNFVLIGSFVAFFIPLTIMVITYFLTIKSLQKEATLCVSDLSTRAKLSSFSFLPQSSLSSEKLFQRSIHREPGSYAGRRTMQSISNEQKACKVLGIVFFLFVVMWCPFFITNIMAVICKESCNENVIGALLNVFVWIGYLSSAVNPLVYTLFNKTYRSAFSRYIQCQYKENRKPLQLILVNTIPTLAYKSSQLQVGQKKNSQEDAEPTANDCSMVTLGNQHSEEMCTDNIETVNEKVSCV
MC4R ag barr: MC4R agonists recruiting beta-arrestin, primary screen, cell-based, luminescence, agonist arm of biased-ligand search. activation, % at 8.9 µM. Melanocortin receptor 4 (Homo sapiens), P32245. U2OS MC4R beta-arrestin complementation; percent of melanotan II response, DMSO zero. 0.98% of 360,000 active. AID 540308, 2011;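 active = activation above a per-plate cutoff, the mean activation of sample wells on that plate plus 3 SD, cut at about 8% in these data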
GAA30 FXN cntr: GAA30 FXN promoter activators, confirmation, counter-screen for GAA850 frataxin promoter activator project, cell-based, luminescence, HEK293, lucGAA30, triplicate; shares compounds with GAA850 FXN act; HEK293 lucGAA30 FXN promoter luciferase, 24 h; DMSO = 0%, 5 µM ipriflavone = 100%; activation, % at 6 µM; 66% of 1,900 active; AID 588350, 2011;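 active = mean activation above the mean of solvent-only control wells plus 3 SD, cut at about 22% in these data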;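 note: counterscreen of GAA850 promoter hits where activity marks nonselective or luminescence artifacts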
FXN GAA850 conf: FXN GAA850 promoter activators in reporter cells, confirmation, cell-based, luminescence, HEK293 lucGAA850, triplicate | activation, % at 6 µM | AID 588351, 2011 | HEK293 lucGAA850 FXN promoter luciferase reporter, 24 h; 100% = activation by SAHA | 86% of 1,900 active | shares compounds with GAA850 FXN act;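 active = mean activation above a set limit taken from the primary screen, cut at about 8% in these data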;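 note: 0% = DMSO wells and 100% = 10 µM SAHA wells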
Starred values were filed as active, the others as inactive; · = not tested or not shown.

SMILES	AHR act	MC4R antag cAMP	GAA850 FXN act	HTR2A ag	MC4R ag barr	GAA30 FXN cntr	FXN GAA850 conf
CCOc1ccc(C(=O)CCC(=O)N2CCN(S(=O)(=O)c3cccc(F)c3)CC2)cc1	0	-2	0	-3	-1	·	·
S=C1Cc2ccccc2N1	·	-1	-7	10	7	·	·
Cc1occc1C(=O)N1CCCC(Nc2ccc(F)cc2)C1 (stereo not drawn)	1	4	0	5	-1	·	·
CCOC(=O)/C(=N\Nc1ccc(Cl)cc1)c1csc(Nc2ccccc2)n1	20	5	8.0*	-1	-3	34*	24*
N#CCCN1CCN(C(=S)c2ccc(-c3cccc(Cl)c3)o2)CC1	3	-4	8.6*	1	1	74*	31*
CCC(=O)c1ccc(OCc2cn(CC(=O)c3ccc(O)cc3)nn2)cc1	·	-3	-1	-2	-2	·	·
O=C(NNC(=O)C12CC3CC(CC(C3)C1)C2)c1ccccn1	1	5	10*	-8	-3	-130	-37
COc1ccc(-c2ccc(=O)n(Cc3cc(=O)n4ccccc4n3)n2)cc1	11	0	8.1*	12	-2	20	8.8*
CN(C)c1ccc(C(=O)c2ccc(O)cc2O)cc1	36	-10	1	-2	-2	·	·
O=C1CN(c2nc(-c3cccnc3)nc3sc4c(c23)CCCC4)CCN1	17	-11	10*	5	-1	13	21*
COc1ccc(C(=O)/C=C/Sc2nc3ccccc3o2)cc1	2	4	9.8*	10	-1	5	5
c1ccc(CSc2nc3ccccc3[nH]2)cc1	1	-2	7.9*	3	-1	91*	29*
CC(Sc1ccc(S(=O)(=O)N2CCN(C)CC2)cn1)C(=O)Nc1cccc(Cl)c1Cl (stereo not drawn)	·	3	1	-7	-1	·	·
COc1ccc(N(C(=O)c2ccco2)C(C(=O)NC2CCCC2)c2ccncc2)cc1 (stereo not drawn)	1	0	0	1	-1	·	·
Cc1ccc(NC(=O)c2cncc(Br)c2)c(O)c1	46	3	-2	-2	-1	·	·
COc1ccc2oc(=Nc3ccccc3)c(-c3nc4ccccc4[nH]3)cc2c1	47	-6	7.9*	3	1	109*	39*
Cc1cccc(Oc2nc3c(c(=O)n(C)c(=O)n3C)n2C)c1	12	5	-3	-2	0	·	·
COc1ccc(C(=O)N/N=C/c2ccc(OC)c(CN3CCCc4ccccc43)c2)cc1	44	3	9.3*	-4	-1	20	7
Cc1ccc2nc(-c3ccc4c(c3)NC(=O)CO4)cn2c1	-5	2	8.5*	3	5	98*	30*
COc1ccc(NC(=S)Nc2ccccn2)c(OC)c1	33	-1	8.1*	1	1	107*	46*
Cn1/c(=N\NC(=O)C2CCCCC2)sc2ccccc21	42	2	4	1	1	·	·
CCOc1ccc(N=c2scc(-c3ccccc3)n2CCO)cc1	3	4	1	-3	-1	·	·
COc1ccc(CN2CCC[C@]3(N[C@H](c4ccc(C(F)(F)F)cc4)[C@@H]4C(=O)N(C)C(=O)[C@@H]43)C2=O)cc1	·	-1	1	-9	0	·	·
Cc1cc(C)c2c(N)c(C(=O)Nc3ccc([N+](=O)[O-])cc3)sc2n1	6	5	9.4*	-1	-1	98*	32*
CC(=O)N1c2ccc(S(=O)(=O)N(C)CC(=O)NCc3ccc(C)cc3)cc2CC1C (stereo not drawn)	1	9	2	6	0	·	·
SMILES	AHR act	MC4R antag cAMP	GAA850 FXN act	HTR2A ag	MC4R ag barr	GAA30 FXN cntr	FXN GAA850 conf
O=C(Cc1ccccc1)N/N=C/c1ccc2c(c1)OCO2	22	-2	9.5*	-1	2	84*	30*
CC(C)c1ccc(N(C(=O)c2ccco2)C(C(=O)NC2CCCC2)c2ccncc2)cc1 (stereo not drawn)	18	5	10*	-2	-1	106*	38*
COc1ccc(-c2nnc3sc(C4CCCCC4)nn23)cc1OC	3	-24	8.8*	2	-1	10	11*
O=C(NCCc1c[nH]c2ccccc12)c1c(Cl)nc2sccn12	-7	-10	7.7*	-7	3	46*	23*
CCN(CC(=O)Nc1ccc(NC(C)=O)cc1)C(=O)/C=C/c1cn(-c2ccccc2)nc1-c1ccc(C)cc1	-4	6	-1	5	-3	·	·
Cc1cccc2nc(CSc3nc4ccc([N+](=O)[O-])cc4[nH]3)c(Br)n12	35	-9	14*	-2	3	37*	17*
COC(=O)c1sccc1NC(=O)c1ccccc1	0	2	4	-2	-1	·	·
COC(=O)CSc1nnc(-c2ccc(S(=O)(=O)N3CCC(C)CC3)cc2)o1	1	22	2	-1	-1	·	·
Cc1cc(NS(=O)(=O)c2ccc(NC(=O)/C=C/c3ccc(Br)cc3)cc2)no1	0	8	1	12	-3	·	·
COc1ccccc1/C=N/Nc1nncc2ccccc12	8	-7	8.2*	2	-1	104*	36*
Cc1ccc2nc(-c3ccc(NS(=O)(=O)c4ccc(F)c(F)c4)cc3)sc2c1	6	5	10*	-4	1	108*	35*
CSc1nc(N)nc(SC2C=CCCC2)c1C#N (stereo not drawn)	-5	6	13*	5	3	41*	22*
CNC(=O)C[C@H]1C(=O)N(Cc2ccccc2)C[C@@H]1Cc1ccccc1	·	7	1	0	-1	·	·
CC1CCN(c2ccc(NC(=O)c3ccc([N+](=O)[O-])o3)cc2)CC1	0	5	11*	-5	3	80*	63*
Cc1cc2nc(-c3cccc(Cl)c3)c(Cc3ccsc3)n2c(C)c1Br	·	·	·	5	·	·	·
Cc1ccc(CNC(=O)COC(=O)c2cccc(S(=O)(=O)N3CCCCC3)c2)cc1	-1	19	0	-3	0	·	·

Bioassay records deposited in PubChem BioAssay by The Scripps Research Institute Molecular Screening Center.
